# Compound activity (PubChem BioAssay)
# MrgX1 antagonist – human MrgX1 receptor antagonism, primary screen. hit rate 1.3% among 310,000. MRGX1-HEK293 calcium flux, Fluo-4, BAM8-22 antagonism; active compounds read low. Q96LB2. B-score at 10 µM;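 active = calcium-response B-score plate-corrected more than 3 library SD below zero, starting fluorescence within 5 deviations, no agonist response on first addition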;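 note: peak minus trough fluorescence over baseline after final BAM8-22 challenge near maximal dose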
# Target sequence (Q96LB2 whole entry, looked up): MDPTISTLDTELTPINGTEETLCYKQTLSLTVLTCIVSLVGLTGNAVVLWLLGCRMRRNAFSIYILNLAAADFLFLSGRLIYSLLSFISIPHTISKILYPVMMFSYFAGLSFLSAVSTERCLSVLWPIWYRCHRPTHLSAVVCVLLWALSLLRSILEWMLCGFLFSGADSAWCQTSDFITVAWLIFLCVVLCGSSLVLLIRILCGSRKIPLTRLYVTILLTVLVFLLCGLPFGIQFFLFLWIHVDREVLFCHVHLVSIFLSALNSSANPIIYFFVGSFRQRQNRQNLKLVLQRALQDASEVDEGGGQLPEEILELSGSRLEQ
# RGS4 act – potentiators or activators of RGS4; HEK293 M3R/inducible RGS4, carbachol calcium flux Fluo4; active compounds read low; B-score at 10 µM; hit rate 0.92% among 310,000; AID 463111;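 active = B-score of the integrated calcium signal more than 4 SD below the library mean, with starting fluorescence not abnormally high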;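 note: negative B-score means reduced calcium response which marks RGS4 activation or potentiation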
#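 Test system: HEK293 cells with stable M3R and inducible RGS4; also added: carbachol at ECmax as muscarinic agonist stimulus; schedule: dye loading 30 min 37 °C, buffer rest 30 min RT; technique: kinetic calcium fluorescence imaging with Fluo4-AM dye, 2 µM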
# RGS4 block – human RGS4 inhibition | P49798 | HEK293 M3R/RGS4 inducible, Fluo-4 calcium flux; active compounds read high; triggered by carbachol at its EC20 | B-score at 10 µM | hit rate 0.45% among 310,000 | AID 463165;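 active = B-score, a plate-corrected calcium signal, over three deviations above library mean, with baseline fluorescence within five deviations of library mean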;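 note: RGS4 expression induced by doxycycline in cells with stable M3 receptor; B-score is computed from the integrated fluorescence ratio over baseline after carbachol; higher B-score means a larger calcium signal and so more RGS4 inhibition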
# Target sequence (P49798 whole entry, looked up): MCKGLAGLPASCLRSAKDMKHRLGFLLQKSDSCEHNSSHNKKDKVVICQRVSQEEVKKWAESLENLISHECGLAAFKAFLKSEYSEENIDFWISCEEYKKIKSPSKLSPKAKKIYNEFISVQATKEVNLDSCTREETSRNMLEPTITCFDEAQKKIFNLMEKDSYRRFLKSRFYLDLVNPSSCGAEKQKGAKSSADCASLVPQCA
# MrgX1 agonist – human MrgX1 receptor agonism, primary screen. Q96LB2. MrgX1-HEK293 cells, Fluo-4 calcium fluorescence, agonist mode; active compounds read high. B-score at 10 µM. hit rate 0.44% among 310,000. AID 588627;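 active = calcium response B-score plate-corrected fluorescence ratio at least 3 library SD, with starting fluorescence B-score inside 5 SD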
#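 times = overnight plating, then 30 min 37 °C plus 30 min room-temperature dye loading | assay system = stable human MrgX1 HEK293 cell line | input = fifteen thousand cells per well | signal = kinetic calcium dye fluorescence, Fluo-4 NW | dosing = compound delivered in addition one of three | read-out = B-scored fluorescence response ratio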
# MrgX1 PAM – human MrgX1 positive allosteric modulation, primary screen; hit rate 0.63% among 310,000; B-score at 10 µM; AID 588675; Q96LB2; MrgX1-HEK293, Fluo-4 calcium flux, FDSS; active compounds read high;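 active = plate-corrected calcium response at least 3 library SD above typical, normal starting fluorescence, not activating the receptor alone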;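 note: compound read alongside a low EC10 to EC30 dose of BAM8-22 agonist; peak minus trough fluorescence over baseline measured at the second addition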
# MrgX1 ant reconf – human MrgX1 receptor antagonism, re-confirmation screen; shares compounds with MrgX1 antagonist; MrgX1-HEK293, BAM8-22 calcium flux, Fluo-4; active compounds read low; remaining BAM8-22 calcium response % of control (active compounds read low), % at 10 µM; hit rate 19% among 2,300; AID 602420;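 active = remaining agonist calcium response no higher than 100% minus 3 SD of agonist-only control wells, with starting fluorescence near control levels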;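 note: agonist BAM8-22 given at a near maximal EC90 to ECmax level; peak minus minimum fluorescence divided by baseline after agonist addition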
# HEK293 Ca flux – activity in parental HEK293 cells lacking MrgX1. Fluo-4 calcium fluorescence, FDSS. shares compounds with MrgX1 antagonist. fluorescence ratio F(max-min)/F0 at 10 µM. AID 624111. hit rate 2% among 4,000;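 active = duplicate-averaged calcium fluorescence ratio at least three times the standard deviation of buffer wells, a nonspecific response in parental cells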
# HEK293 Ca counter – counter-screen for MrgX1 allosteric activators: effect in parental HEK293 cells. shares compounds with MrgX1 antagonist. AID 624114. fluorescence ratio F(max-min)/F0 at 10 µM. parental HEK293 calcium flux, Fluo-4 fluorescence ratio; active compounds read high. hit rate 0.4% among 4,000;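 active = calcium fluorescence ratio, averaged over duplicates, at least 3 SD of the buffer-well ratio, meaning a nonspecific response in receptor-free cells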;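 note: untransfected parental HEK293 lacking MrgX1 used as counterscreen for MrgX1 allosteric activators; fluorescence change taken during the second addition on a kinetic imager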
# HEK293 Ca cntr2 – counter-screen for MrgX1 activators: effect in parental HEK293 cells; shares compounds with MrgX1 antagonist; Fluo-4 calcium fluorescence (FDSS); active compounds read high; fluorescence ratio F(max-min)/F0 at 10 µM; hit rate 8.7% among 4,000;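 active = calcium fluorescence ratio at least three times the spread of buffer wells, meaning a non-specific response in parental cells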
# Numbers without * were called inactive; i = inactive; / = no result given. An excerpt weighted towards active compounds, which were near 3.5% of everything screened.
SMILES,MrgX1 antagonist,RGS4 act,RGS4 block,MrgX1 agonist,MrgX1 PAM,MrgX1 ant reconf,HEK293 Ca flux,HEK293 Ca counter,HEK293 Ca cntr2
CN(Cc1cccc(F)c1)C(=O)C(c1ccccc1)c1ccccc1,i,i,i,i,i,/,/,/,/
Cc1ccc(-c2csc(NC(=O)c3ccc4c(=O)n5c(nc4c3)CCCCC5)n2)cc1,-5.5*,i,i,i,i,71%*,i,i,i
CCCCn1c(N)c(N(CCOC)C(=O)c2ccc(-c3ccccc3)cc2)c(=O)[nH]c1=O,i,i,i,i,i,/,/,/,/
Cc1cc(C2N=C(N)Nc3nc4ccccc4n32)c(C)n1-c1ccccc1Cl (centres undefined),-5.5*,i,i,i,i,i,i,i,i
O=C(NCCCN1CCOCC1)c1ccc2c(c1)N(Cc1c(F)cccc1Cl)C(=O)c1ccccc1S2,i,i,i,i,i,/,/,/,/
COc1ccc(OC)c(Nc2nc3nonc3nc2N2CCCC(C)C2)c1 (centres undefined),-5.5*,i,i,i,i,i,i,i,i
Cc1scc(C(=O)N2CCN(c3ccc(Cl)cc3)CC2)c1C,i,i,i,i,i,/,/,/,/
COc1ccc(N2CCN(C3CCCCC3NS(=O)(=O)c3ccc(Cl)cc3)CC2)cc1 (centres undefined),-7.6*,i,i,i,i,i,i,i,i
O=C(CCc1ccccc1)Nc1cc(C(F)(F)F)ccc1Cl,-4.5*,i,i,i,i,i,i,i,i
Cn1c(=O)c2c(nc(CN3CCc4ccccc4C3)n2CCCO)n(C)c1=O,i,i,i,i,i,/,/,/,/
Cc1ccc(C)c(OC2=NS(=O)(=O)c3ccccc32)c1,-4.8*,i,i,i,i,i,i,i,i
N/C(=N\NS(=O)(=O)c1ccccc1Cl)c1ccccn1,i,i,i,i,i,/,/,/,/
Cc1cc(C)cc(NC(=O)C2CCN(S(=O)(=O)c3ccc4[nH]c(=O)ccc4c3)CC2)c1,-6.4*,i,i,i,i,i,i,i,i
CC(C)C[C@H](NC(=O)c1nc[nH]c1C(=O)NCCCCCNC(=O)OC(C)(C)C)C(=O)OCc1ccccc1,i,i,i,i,i,/,/,/,/
COc1ccc(NC(=O)CSc2nc(=O)n(CCN3CCOCC3)c3c2CCC3)c(OC)c1,-7.6*,i,i,i,i,i,i,i,i
CC1Cc2ccccc2C(CCc2ccccc2)=N1 (centres undefined),i,i,i,i,i,/,/,/,/
COc1ccccc1NC(=O)COC(=O)Cc1c[nH]c2ccccc12,i,i,i,i,i,/,/,/,/
CCOC(=O)c1nn(-c2sc(C(=O)OC)c(C)c2C(=O)OC)cc1O,-6.8*,i,i,i,i,62%*,i,i,i
Cc1c(CCO)c(=O)[nH]n1S(=O)(=O)c1ccc(Cl)cc1Cl,i,i,i,i,i,/,/,/,/
O=C(O)CC1(CC(=O)NCc2ccccn2)CCCCC1,i,i,i,i,i,/,/,/,/
CC(OC(=O)COc1cccc2c1OC(C)(C)C2)C(=O)Nc1ccc(S(N)(=O)=O)cc1 (centres undefined),-5.4*,i,i,i,i,i,i,i,i
CC(C)OC(=O)C(C)Nc1ccc(F)c(Cl)c1 (centres undefined),i,i,i,i,i,/,/,/,/
COC(=O)C1=C(O)/C(=C\c2ccc(OCC(=O)Nc3ccc(OC)cc3)cc2)N=C1C,i,i,i,i,i,/,/,/,/
Cc1ccc(C(=O)Nc2nc3ccccc3n3nnnc23)cc1,-11*,i,i,i,i,84%*,i,i,i
CCN(CC)c1ccc(C=Nc2ccc(N(C)C)cc2)c(O)c1,-4.6*,i,i,i,i,66%*,i,i,i
SMILES,MrgX1 antagonist,RGS4 act,RGS4 block,MrgX1 agonist,MrgX1 PAM,MrgX1 ant reconf,HEK293 Ca flux,HEK293 Ca counter,HEK293 Ca cntr2
COc1ccc(NC(=O)Cc2c(SC)c3ccccc3n2Cc2ccccc2)cc1,i,i,i,i,i,/,/,/,/
CC1CCCCC1NC(=O)c1cccc(S(=O)(=O)N2CCN(Cc3ccccc3)CC2)c1 (centres undefined),-6.1*,i,i,i,i,i,i,i,i
CCN(CC)P(=O)(c1ccccc1)c1c(C)nc2ccccn12 (centres undefined),i,i,i,i,i,/,/,/,/
O=C1C2CCCN2C(c2ccc(Br)cc2)N1c1ccc(F)cc1 (centres undefined),-5.7*,i,i,i,i,i,i,i,i
Cc1ccc(S(=O)(=O)N2CCOCC2)cc1C(=O)Nc1nc(-c2cccnc2)cs1,-13*,i,i,i,i,i,i,i,i
OC1CCN(CC(O)C(F)(F)F)CC1 (centres undefined),-5.7*,i,i,i,i,i,i,i,i
O=C(CSc1ccccn1)Nc1nc2ccccc2s1,-7.6*,i,i,i,i,85%*,i,i,i
O=[N+]([O-])c1cccnc1S(=O)(=O)c1ccccc1,i,i,i,i,i,/,/,/,/
COc1ccc(C2=NS(=O)(=O)N(C)C(C(=O)N(C)Cc3ccccc3)=C2)cc1OC,i,i,i,i,i,/,/,/,/
O=C(NCc1ccc(Cl)cc1Cl)C1CCN(S(=O)(=O)c2ccc3c(c2)OCCCO3)CC1,-7.1*,i,i,i,i,i,i,i,i
Cc1cc(NC(=O)C2CC(=O)N(c3ccccc3)C2)no1 (centres undefined),-4.6*,i,i,i,i,85%*,i,i,i
COc1cc(/C=N/NC(=O)c2ccc(F)cc2)ccc1OC(=O)c1ccco1,i,i,i,i,i,/,/,/,/
COc1cc(NC(=O)CN2C(=O)C(C)N(c3ccc(C)cc3)C2=O)cc(OC)c1 (centres undefined),-6.5*,i,i,i,i,i,i,i,i
O=C(c1ccc(S(=O)(=O)c2cccc(Cl)c2)c([N+](=O)[O-])c1)N1CCN(c2ccccn2)CC1,i,i,i,i,i,/,/,/,/
Cc1ccc(S(=O)(=O)c2nc(-c3cccs3)oc2SCC(N)=O)cc1,-7.1*,i,i,i,i,i,i,i,i
O=C(NCCC1CCCCN1S(=O)(=O)c1cccs1)C(=O)NCc1ccccc1 (centres undefined),i,i,i,i,i,/,/,/,/
Cc1ccc(NC(=O)Nc2ccc(F)cc2)cc1Cl,-6.1*,i,i,i,i,71%*,i,i,i
